Columns and labels:
MCF-7 cells [1] = assay: Cell cycle analysis; type: cell-based; settings: for DNA content% % G0–G1 / DNA content% % G2–M / DNA content% % S / DNA content% % Pre G1: MCF-7 cells, 10 μg mL^−1, 24 h; for cell cycle arrest: MCF-7 cell line, in words
MCF-7 cells [2] = assay: Annexin V-FITC apoptosis assay; type: cell-based; settings: 2.5 μM, 24 h, Annexin V and PI double staining
How it was run: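 MCF-7 cells exposed to test compound (2.5 μM) for 24 h, then double-stained with Annexin V-FITC and propidium iodide. Stained cells were detected by flow cytometry, and the percentage of apoptotic cells was determined.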

PARP-1 = PARP-1 (Homo sapiens, UniProt P09874); assay: In vitro PARP-1 inhibitory assay; type: biochemical; settings: IC50 (nM), in vitro inhibitory activity against PARP-1; mean ± S.E.M., n = 3
Chain of PARP-1 (P09874 whole entry): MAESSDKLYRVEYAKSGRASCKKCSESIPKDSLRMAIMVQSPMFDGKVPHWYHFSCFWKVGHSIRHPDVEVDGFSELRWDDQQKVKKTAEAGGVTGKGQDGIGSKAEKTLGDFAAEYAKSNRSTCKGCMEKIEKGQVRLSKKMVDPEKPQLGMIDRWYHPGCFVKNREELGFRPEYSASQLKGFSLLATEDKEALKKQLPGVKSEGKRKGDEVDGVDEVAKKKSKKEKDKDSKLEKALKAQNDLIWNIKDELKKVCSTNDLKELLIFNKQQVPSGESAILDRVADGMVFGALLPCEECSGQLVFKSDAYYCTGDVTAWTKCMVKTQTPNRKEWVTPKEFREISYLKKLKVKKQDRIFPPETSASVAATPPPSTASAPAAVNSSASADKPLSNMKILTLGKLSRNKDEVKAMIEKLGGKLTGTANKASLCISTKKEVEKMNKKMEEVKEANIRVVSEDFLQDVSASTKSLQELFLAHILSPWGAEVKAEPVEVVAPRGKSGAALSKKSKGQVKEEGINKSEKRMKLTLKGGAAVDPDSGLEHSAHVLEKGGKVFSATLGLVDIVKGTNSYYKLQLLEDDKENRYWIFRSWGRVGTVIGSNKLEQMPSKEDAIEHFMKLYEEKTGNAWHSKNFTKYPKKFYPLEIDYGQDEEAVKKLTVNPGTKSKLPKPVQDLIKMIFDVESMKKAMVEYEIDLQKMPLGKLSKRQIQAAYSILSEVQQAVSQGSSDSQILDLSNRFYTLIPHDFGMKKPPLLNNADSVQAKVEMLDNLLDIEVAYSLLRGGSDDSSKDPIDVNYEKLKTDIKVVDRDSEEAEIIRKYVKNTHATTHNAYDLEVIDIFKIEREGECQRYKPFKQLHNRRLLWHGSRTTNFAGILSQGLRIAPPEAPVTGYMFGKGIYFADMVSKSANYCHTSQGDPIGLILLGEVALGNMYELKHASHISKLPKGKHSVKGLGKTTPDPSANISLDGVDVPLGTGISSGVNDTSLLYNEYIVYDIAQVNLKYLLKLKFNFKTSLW

SMILES	DNA content% % G0–G1 (MCF-7 cells [1]) [%]	DNA content% % G2–M (MCF-7 cells [1]) [%]	DNA content% % S (MCF-7 cells [1]) [%]	Apoptosis Total (MCF-7 cells [2]) [%]	IC50 (PARP-1) [nM]	cell cycle arrest (MCF-7 cells [1])	DNA content% % Pre G1 (MCF-7 cells [1]) [%]
CN[C@@H]1C[C@H]2O[C@@](C)([C@@H]1OC)n1c3ccccc3c3c4c(c5c6ccccc6n2c5c31)C(=O)NC4 [Stauroporine, reference compound]	37.19	36.59	26.22	31.74	–	–	–
O=c1c2ccccc2nc(NN=Cc2ccc(O)cc2)n1-c1ccccc1 [Compound 13b, 2-(2-(4-Hydroxybenzylidene)hydrazinyl)-3-phenylquinazolin-4(3H)-one]	–	–	–	–	44.2 ± 3.12	–	–
COc1ccccc1C=NNc1nc2ccccc2c(=O)n1-c1ccccc1 [Compound 13c, 2-(2-(2-Methoxybenzylidene)hydrazinyl)-3-phenylquinazolin-4(3H)-one]	–	–	–	–	45.6 ± 2.86	–	–
COc1ccc(-c2cc(-c3ccc(NC(=O)CSc4nc5ccccc5c(=O)n4-c4ccccc4)cc3)nc(N)c2C#N)cc1 [Compound 8a, N-(4-(6-Amino-5-cyano-4-(4-methoxyphenyl)pyridin-2-yl)phenyl)-2-((4-oxo-3-phenyl-3,4-dihydroquinazolin-2-yl)thio)acetamide]	–	–	–	–	32.5 ± 2.64	–	–
NS(=O)(=O)c1ccc(NC(=O)CNNc2nc3ccccc3c(=O)n2-c2ccccc2)cc1 [Compound 12c, 2-(2-(4-Oxo-3-phenyl-3,4-dihydroquinazolin-2-yl)hydrazinyl)-N-(4-sulfamoylphenyl)-acetamide]	43.28	23.49	33.23	–	27.9 ± 3.45	cell growth arrest at the G2/M phase	19.31
COC(=O)c1ccc(NC(=O)Cn2c(=S)n(-c3ccccc3)c(=O)c3ccccc32)cc1 [Compound 6a, Methyl 4-(2-(4-oxo-3-phenyl-2-thioxo-3,4-dihydroquinazolin-1(2H)-yl)acetamido)benzoate]	–	–	–	–	56 ± 2.95	–	–
CC(=O)c1ccc(NC(=O)Cn2c(=S)n(-c3ccccc3)c(=O)c3ccccc32)cc1 [Compound 6b, N-(4-Acetylphenyl)-2-(4-oxo-3-phenyl-2-thioxo-3,4-dihydroquinazolin-1(2H)-yl)acetamide]	–	–	–	–	64.7 ± 3.38	–	–
COC(=O)c1ccc(NC(=O)CNNc2nc3ccccc3c(=O)n2-c2ccccc2)cc1 [Compound 12a, Methyl 4-(2-(2-(4-oxo-3-phenyl-3,4-dihydroquinazolin-2-yl)hydrazinyl)acetamido)benzoate]	38.51	38.06	23.43	–	39.1 ± 3.89	cell growth arrest at the G2/M phase	26.55

Source: PMC9055986 (RSC Advances, 2020)
